Laboratory results taken from ChEMBL document CHEMBL1148922, “Triterpenoids from Brazilian Ilex species and their in vitro antitrypanosomal activity” (J Nat Prod, 2004).

Key:
Trypanosoma brucei = assay: Antitrypanosomal activity against Trypanosoma brucei S427 by microdilution method; type: functional, organism-based
Method in brief: (§1)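 In vitro test run by the WHO procedure, using serial microdilution in a 96-well microtiter integrated system.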

Trypanosoma cruzi = assay: Antitrypanosomal activity against Trypanosoma cruzi Tulahuen CL2 by microdilution method; type: functional, organism-based; method in brief: as §1

Row | IC50 (Trypanosoma brucei) | IC50 (Trypanosoma cruzi) | SMILES
1 | > 32 µM | > 32 µM | CC1(C)CC[C@]2(C(=O)O[C@@H]3O[C@H](CO)[C@@H](O)[C@H](O)[C@H]3O)CC[C@]3(C)C(=CC[C@@H]4[C@@]5(C)CC[C@H](O[C@@H]6O[C@H](CO)[C@H](O)[C@H](O)[C@H]6O[C@@H]6O[C@H](CO)[C@@H](O)[C@H](O)[C@H]6O)C(C)(C)[C@@H]5CC[C@]43C)[C@@H]2C1
2 | 4 µM | 10 µM | CC1(C)CC[C@]2(C(=O)O)CC[C@]3(C)C(=CC[C@@H]4[C@@]5(C)CC[C@H](O[C@@H]6O[C@H](CO)[C@H](O)[C@H](O)[C@H]6O[C@@H]6O[C@H](CO)[C@@H](O)[C@H](O)[C@H]6O)C(C)(C)[C@@H]5CC[C@]43C)[C@@H]2C1
3 | > 32 µM | > 32 µM | C[C@H]1CC[C@]2(C(=O)O)CC[C@]3(C)C(=CC[C@@H]4[C@@]5(C)CC[C@H](O[C@@H]6OC[C@H](O)[C@H](O)[C@H]6O)[C@](C)(CO)[C@@H]5CC[C@]43C)[C@@H]2[C@]1(C)O [BREVICUSPISAPONIN 1]
4 | 16 µM | > 32 µM | C[C@H]1CC[C@]2(C(=O)O)CC[C@]3(C)C(=CC[C@@H]4[C@@]5(C)CC[C@H](O[C@@H]6OC[C@H](O)[C@H](O)[C@H]6O)C(CO)(CO)[C@@H]5CC[C@]43C)[C@@H]2[C@]1(C)O [BREVICUSPISAPONIN 2]
5 | > 32 µM | > 32 µM | C[C@@H]1CC[C@]2(C(=O)O[C@@H]3O[C@H](CO)[C@@H](O)[C@H](O)[C@H]3O)CC[C@]3(C)C(=CC[C@@H]4[C@@]5(C)CC[C@H](O[C@@H]6OC[C@H](O)[C@H](O[C@@H]7O[C@H](CO)[C@@H](O)[C@H](O)[C@H]7O)[C@H]6O)C(C)(C)[C@@H]5CC[C@]43C)[C@@H]2[C@]1(C)O [ILEKUDINOSIDE E]
6 | > 32 µM | > 32 µM | C[C@H]1[C@H](C)CC[C@]2(C(=O)O[C@@H]3O[C@H](CO)[C@@H](O)[C@H](O)[C@H]3O)CC[C@]3(C)C(=CC[C@@H]4[C@@]5(C)CC[C@H](O[C@@H]6OC[C@H](O)[C@H](O[C@@H]7O[C@H](CO)[C@@H](O)[C@H](O)[C@H]7O)[C@H]6O)C(C)(C)[C@@H]5CC[C@]43C)[C@H]12 [MATESAPONIN 1]
7 | > 32 µM | > 32 µM | C[C@H]1[C@H](C)CC[C@]2(C(=O)O[C@@H]3O[C@H](CO[C@@H]4O[C@H](CO)[C@@H](O)[C@H](O)[C@H]4O)[C@@H](O)[C@H](O)[C@H]3O)CC[C@]3(C)C(=CC[C@@H]4[C@@]5(C)CC[C@H](O[C@@H]6OC[C@H](O)[C@H](O[C@@H]7O[C@H](CO)[C@@H](O)[C@H](O)[C@H]7O)[C@H]6O)C(C)(C)[C@@H]5CC[C@]43C)[C@H]12 [MATESAPONIN 3]
8 | > 32 µM | > 32 µM | C[C@H]1[C@H](C)CC[C@]2(C(=O)O[C@@H]3O[C@H](CO[C@@H]4O[C@H](CO)[C@@H](O)[C@H](O)[C@H]4O)[C@@H](O)[C@H](O)[C@H]3O)CC[C@]3(C)C(=CC[C@@H]4[C@@]5(C)CC[C@H](O[C@@H]6OC[C@H](O)[C@H](O[C@@H]7O[C@H](CO)[C@@H](O)[C@H](O)[C@H]7O)[C@H]6O[C@@H]6O[C@@H](C)[C@H](O)[C@@H](O)[C@H]6O)C(C)(C)[C@@H]5CC[C@]43C)[C@H]12 [MATESAPONIN 4]
9 |  | 0.39 µM | CC1CS(=O)(=O)CCN1/N=C/c1ccc([N+](=O)[O-])o1 (configuration not stated) [NIFURTIMOX]
10 | 17 µM | > 32 µM | CC(=O)O[C@H]1CC[C@]2(C)[C@H]3CC=C4[C@@H]5[C@@H](C)[C@H](C)CC[C@]5(C(=O)O)CC[C@@]4(C)[C@]3(C)CC[C@H]2C1(C)C [O-ACETYLURSOLIC ACID]
11 | > 32 µM | > 32 µM | C[C@@H]1CC[C@]2(C(=O)O[C@@H]3O[C@H](CO)[C@@H](O)[C@H](O)[C@H]3O)CC[C@]3(C)C(=CC[C@@H]4[C@@]5(C)CC[C@H](O)[C@@](C)(CO)[C@@H]5CC[C@]43C)[C@@H]2[C@]1(C)O [PEDUNCULOSIDE]
12 | > 32 µM | > 32 µM | CC(=O)OC[C@H]1O[C@@H](OC(=O)[C@]23CC[C@@H](C)[C@@](C)(OC(C)=O)[C@H]2C2=CC[C@@H]4[C@@]5(C)CC[C@H](O[C@@H]6OC[C@H](OC(C)=O)[C@H](O[C@@H]7O[C@H](COC(C)=O)[C@@H](OC(C)=O)[C@H](OC(C)=O)[C@H]7OC(C)=O)[C@H]6OC(C)=O)C(C)(C)[C@@H]5CC[C@@]4(C)[C@]2(C)CC3)[C@H](OC(C)=O)[C@@H](OC(C)=O)[C@@H]1OC(C)=O [PERACETYL ILEXOSIDE II]
13 | 4 µM | 4 µM | C[C@H]1[C@H](C)CC[C@]2(C(=O)O)CC[C@]3(C)C(=CC[C@@H]4[C@@]5(C)CC[C@H](O)C(C)(C)[C@@H]5CC[C@]43C)[C@H]12 [URSOLIC ACID]
14 | > 32 µM | > 32 µM | C[C@H]1[C@H](C)CC[C@]2(CO)CC[C@]3(C)C(=CC[C@@H]4[C@@]5(C)CC[C@H](O)C(C)(C)[C@@H]5CC[C@]43C)[C@H]12 [UVAOL]
